Screens: PubChem, several laboratories
S1P1 ag pot: S1P1 (human) agonism or agonism potentiation; P21453; S1P1 CRE-bla cells, forskolin, beta-lactamase FRET, potentiator mode; S1P1 agonist co-added at EC20, 2 nM; 100% = saturating reference agonist, 0% = basal; activation, % at 9.5 µM; hit rate 0.57% among 56,000; AID 449;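 active = activation above a cutoff set at the mean activation of all tested compounds plus 3 SD, cut at about 54% in these data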;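 also: forskolin at 4 µM as EC80 and the EC20 agonist is SEW2871; 100% = SEW2871 at its EC100 plus forskolin at EC80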
JNK3 blocker: blocks human JNK3 kinase activity | P53779 | purified JNK3 kinase activity, HTS | inhibition, % at 8 µM | hit rate 0.61% among 60,000 | AID 746; in the data active = inhibition above about 17%;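 also: 0% = DMSO and 100% = reference inhibitor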
Target sequence (P53779 whole entry, looked up): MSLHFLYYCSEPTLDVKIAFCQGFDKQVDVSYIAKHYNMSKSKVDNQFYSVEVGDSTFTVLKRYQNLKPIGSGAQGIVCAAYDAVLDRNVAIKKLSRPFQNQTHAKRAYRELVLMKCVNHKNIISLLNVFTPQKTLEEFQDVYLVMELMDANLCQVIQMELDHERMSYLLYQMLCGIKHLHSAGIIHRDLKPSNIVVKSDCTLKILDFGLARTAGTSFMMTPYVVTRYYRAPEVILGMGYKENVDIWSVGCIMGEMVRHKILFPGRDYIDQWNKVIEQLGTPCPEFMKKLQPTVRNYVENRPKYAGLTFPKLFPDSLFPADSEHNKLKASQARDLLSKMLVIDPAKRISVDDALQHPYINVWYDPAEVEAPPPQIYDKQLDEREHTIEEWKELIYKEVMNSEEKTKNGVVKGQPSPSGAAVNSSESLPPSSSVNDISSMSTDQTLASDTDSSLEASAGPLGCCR
Jurkat tox 60K: cytotoxicity toward Jurkat cells. Jurkat E6.1 viability, ATP luminescence, 48 h. inhibition, % at 4 µM. hit rate 1.2% among 56,000;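 active = inhibition above the mean inhibition of all tested compounds plus 3 SD, cut at about 28% in these data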
S1P3 agonist: activates the human S1P3 receptor; S1P3 NFAT-BLA reporter cells, agonism, FRET ratio; relative to 1 µM S1P, basal subtracted; activation, % at 4.5 µM; hit rate 0.1% among 60,000; AID 373;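 active = activation above the screen-wide mean plus 3 SD, cut at about 4.5% in these data, passing the limit was not always enough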
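material = human S1P3 NFAT-BLA reporter CHO cells | schedule = 4 h compound at 37 °C, 2 h substrate at RT | measured by = fluorescent BLA substrate, ex 405 nm, em 460/535 nm ratio | controls = 1 µM S1P reference | replication = primary once, confirmation triplicate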
M1 antag: blocks the rat M1 muscarinic receptor response to acetylcholine; P08482; CHO-M1 cells, Fluo-4 calcium, ACh EC80 antagonist mode; active compounds read low; B-score at 10 µM; hit rate 3.4% among 64,000;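 active = calcium fluorescence response, raw or row-and-column corrected B-score, differing from the plate sample mean either way at a set confidence level, mostly lower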
M1 ag: activates the M1 muscarinic receptor; CHO-M1 cells, Fluo-4 calcium fluorescence, agonist mode; active compounds read high; B-score at 10 µM; hit rate 3% among 64,000; AID 626;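 active = fluorescence rise, raw or as B-score row- and column-corrected plate score, outside the 99.7% band of its plate's samples, either direction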
* = called active by the depositor; . = no result shown. Rows were chosen to be rich in hits. Some 7.4% of all compounds tested hit in one or more screens of this group.

SMILES | S1P1 ag pot | JNK3 blocker | Jurkat tox 60K | S1P3 agonist | M1 antag | M1 ag
CCn1c(C)csc1=NC(=O)c1ccccc1 | -8.2 | 2.6 | -5.0 | -0.3 | -0.519 | -0.464
COc1ccc(S(=O)(=O)N2CCCN(CC(=O)C(C)(C)C)CC2)cc1 | 10.9 | -3.2 | 8.1 | -0.8 | 0.00151 | 0.209
COc1ccc(N(CC(=O)NCc2cccs2)S(=O)(=O)c2c(C)n[nH]c2C)cc1 | -21.7 | 1.2 | 0.3 | 0.2 | -0.0709 | -0.473
COc1ccccc1Oc1ccc2c(c1)C(=O)N(c1cccc(O)c1)C2=O | 94.1* | -0.8 | 9.7 | -1.9 | -0.0453 | 0.455
CCN(C(=O)C1CCCCC1)c1nnc(-c2cccnc2)s1 | 99.0* | 1.5 | 1.5 | -0.3 | 0.321 | -0.647
COc1ccc(NC(=O)c2cccs2)cc1OC | -2.9 | -4.3 | 10.2 | -0.7 | -0.387 | -0.663
Cc1cc(C)cc(NS(=O)(=O)c2ccc3[nH]cc(C(=O)NCc4ccco4)c(=O)c3c2)c1 | 23.9 | -3.2 | 47.8* | -0.4 | 0.359 | -1.38
O=c1[nH]c(=S)c2c(n1-c1ccccc1)CCC2 | -6.9 | 17.6* | 2.8 | -0.1 | -0.0225 | -0.422
CCOC(=O)c1cccc(NC(=O)C2CCCN2S(=O)(=O)c2cccc3cccnc23)c1 (stereo not drawn) | 2.3 | 5.9 | 5.3 | -1.1 | 0.623 | 1.68
c1ccc(-c2csc(-n3cnnn3)n2)cc1 | 4.6 | -0.6 | -4.6 | -1.1 | -0.921 | 0.107
CC(=O)Nc1ccc(S(=O)(=O)N(C)CC(=O)Nc2ccccc2N2CCOCC2)cc1 | 1.3 | 1.9 | 1.0 | -0.5 | -0.765 | 0.394
Oc1ccccc1-c1nnc(SCCN2CCOCC2)n1Cc1ccccc1 | -10.5 | -1.6 | 77.8* | -0.9 | 0.111 | 0.836
CCCCS(=O)(=O)NC1=NCN(CCOC(=O)c2ccccc2)CN1 | . | -2.4 | -1.4 | -0.9 | -0.45 | -0.0615
Cc1oc2c(CN3CCOCC3)c(O)ccc2c(=O)c1-c1ccccc1 | -5.2 | -0.7 | 5.7 | -1.2 | 0.193 | 0.636
CC(=O)[C@@H]1[C@@H]2C(=O)N(Cc3ccccc3)C(=O)[C@@H]2C2c3ccccc3C=CN21 (stereo partly drawn) | 12.2 | 1.1 | -0.2 | -1.7 | 0.0584 | 25.5*
COc1ccc(CN2C(=O)CCC2(C)C(=O)NC2CCCCCC2)cc1 (stereo not drawn) | 17.0 | -6.2 | 8.7 | -0.1 | 0.15 | 0.488
CCCn1nc(C(=O)N2CC(=O)Nc3ccccc32)c2ccccc2c1=O | -4.9 | 12.9 | 73.5* | 0.3 | 0.139 | 0.0455
Cc1nc2ccccc2n1CC(=O)NCc1ccccc1 | 24.1 | 0.0 | 41.4* | -0.7 | -0.409 | 0.24
COc1ccc2nc(N3CCCCC3)c(C#N)cc2c1 | 21.6 | -1.2 | 1.2 | -0.2 | -0.0148 | -0.751
CCOC(=O)C(C)Oc1cccc2c(=O)n(CC(=O)NCc3ccc4c(c3)OCO4)ccc12 (stereo not drawn) | 27.9 | -1.9 | 86.9* | -1.0 | 1.01 | 1.9
Cc1ccc2c(CSc3nc4ccccc4c(=O)n3CCCO)cc(=O)oc2c1 | -19.9 | -3.5 | 1.0 | -0.4 | -0.189 | 9.98*
COc1ccc(NS(=O)(=O)c2cc(C)ccc2C)cc1 | 10.3 | -3.9 | 73.5* | -0.8 | -1.17 | 1.61
CCOC(=O)CC(=O)CSc1ncnc2c1oc1ccccc12 | -10.4 | 42.0* | -5.8 | -0.3 | 0.531 | -0.0522
COc1ccc(OC)c(N=CC2=C(O)CC(C)(C)CC2=O)c1 | -14.9 | -12.6 | 3.9 | -1.9 | 0.536 | 0.444
CCCCOCCCNC(=O)c1cccs1 | -24.0 | 2.8 | 2.7 | -0.8 | -0.838 | -0.765
SMILES | S1P1 ag pot | JNK3 blocker | Jurkat tox 60K | S1P3 agonist | M1 antag | M1 ag
Fc1ccc(Br)cc1C1C=C(c2cccnc2)Nc2ncnn21 (stereo not drawn) | 16.4 | 1.2 | 38.9* | -0.9 | 0.428 | -1.48
COc1cccc(C2=CC(c3cccc(OC)c3OC)n3nnnc3N2)c1 (stereo not drawn) | -11.7 | 0.1 | 67.0* | -0.7 | -0.719 | -1.38
O=C(Nc1ccc(S(=O)(=O)N2CCCC2)cc1)C1COc2ccccc2O1 (stereo not drawn) | 5.6 | 0.2 | -4.8 | 1.1 | -0.188 | -0.256
CCOc1ccc(NS(=O)(=O)c2ccc3[nH]cc(C(=O)N(CC)CC)c(=O)c3c2)cc1 | -7.2 | 3.5 | -9.8 | 0.1 | -11.3* | 23.4*
CC(C)(C)c1ccc(-c2nnc3sc(-c4ccncc4)nn23)cc1 | -41.6 | -0.8 | 25.2 | -0.6 | 8.91* | -0.621
O=C(CSc1nc(-c2ccncc2)nn1CC(=O)N1CCCCC1)NC1CCCC1 | . | . | . | . | 0.0214 | -0.17
Cc1cc(C)nc(N2CCC(C(=O)Nc3cccc(C(F)(F)F)c3)CC2)n1 | 10.7 | -5.0 | -0.4 | -0.3 | -0.71 | 0.0631
CCOC(=O)N1CCN(C(=O)CSCC(=O)Nc2nc(-c3cccs3)cs2)CC1 | 0.5 | -4.4 | 2.5 | -0.4 | -0.245 | 3.19
COc1cc2c(cc1OC)CN(S(=O)(=O)c1ccc3c(c1)OCCO3)CC2 | 9.8 | -1.3 | 6.8 | -0.2 | -0.338 | -1.36
COc1ccc(NC(=O)c2ccco2)cc1NC(=O)c1ccc(Br)o1 | . | 5.7 | 9.4 | -0.6 | -0.062 | 8.87*
CCC1S/C(=C(\C#N)C(N)=O)N(c2ccc(F)cc2)C1=O (stereo not drawn) | -7.5 | 30.7* | -5.3 | -0.6 | -0.0924 | -1.04
O=C(Nc1cccc(C(F)(F)F)c1)C1CCCN1S(=O)(=O)c1cccc2cccnc12 (stereo not drawn) | 71.2* | 0.7 | 12.4 | -0.1 | -0.322 | 1.17
CCOc1ccc(N2C(=O)CC(n3nc(C)cc3C)C2=O)cc1 (stereo not drawn) | -6.5 | 4.1 | 1.4 | -0.2 | 0.176 | -0.153
CCCN(CCC)S(=O)(=O)c1cc(Br)cc2c1N(C(=O)CC)CC2 | . | . | . | . | -0.323 | -0.0472
O=C(CCNc1ccc(F)c(Cl)c1)c1ccco1 | 10.4 | 2.0 | 65.3* | -2.0 | -0.0202 | 0.819
CCOC(=O)c1c(C)c(C(=O)NCCCOC(C)C)c(C)n1C | 7.1 | -1.7 | -0.3 | 0.0 | -0.56 | 0.328
O=C(NC1CCCCC1)c1ccc(Cn2cc(Br)cn2)o1 | -0.8 | 1.5 | 6.3 | 0.1 | 0.735 | 0.6
O=C(CSc1nc2ccccc2c(=O)n1CCCO)NCc1ccccc1 | 4.6 | -6.6 | -10.2 | -0.7 | -0.191 | 0.0636
COc1ccc(NC(=O)Cn2cccc2)cc1Cl | 0.1 | -5.9 | 6.8 | 0.0 | -0.132 | 0.19
CN(C)S(=O)(=O)c1ccc(N2CCN(S(=O)(=O)c3ccc(F)cc3)CC2)c(Cl)c1 | 6.0 | -0.3 | 34.2* | -0.7 | 0.143 | -0.961
O=C(CCCCCn1c(SCC(=O)c2ccccc2)nc2ccccc2c1=O)NCc1ccco1 | 5.4 | 27.5* | -1.0 | -0.6 | -0.0752 | 0.0566
COC(=O)c1c(NC(=O)CN2CCN(c3ccccc3OC)CC2)c2c(C)cccc2n1C | 0.9 | -7.2 | -5.4 | -1.2 | -0.0933 | 3.03
